Laboratory results published in the EternaBench riboswitch data.

Tested on: MS2 coat protein
Assay: apparent Kd, MS2 coat protein; higher = weaker binding; RNA-MaP array; tryptophan 2.4 mM where present
Summary of the method: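 Stalled E. coli RNA polymerase transcribed each design on Illumina sequencing-chip clusters. The clusters were titrated with SNAP-549-labelled MS2 coat protein, starting at 0.7 or 1.5 nM and doubling up to 3 µM, first without ligand and then with constant ligand, in 100 mM Tris-HCl pH 7.5, 80 mM KCl, 4 mM MgCl2, BSA, DTT, yeast tRNA and Tween-20. Green signal was normalised to red-channel RNA signal and to the control-cluster median Fmax. The apparent Kd is the median of filtered binding-curve fits made for each cluster.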

[1] = designed as: OFF switch for tryptophan, no ligand
[2] = ligand present: tryptophan, designed as: OFF switch for tryptophan
[3] = designed as: ON switch for tryptophan, no ligand
[4] = ligand present: tryptophan, designed as: ON switch for tryptophan

GUCCAAAGGUCGGCCGCCACUGUAGAGUGUGUUCUUUCACAUGAGGAUCACCCAUGUUGUUAUUAUAGGACCGGGAUUGUAGGAC
apparent Kd [1]: 20.4 nM | apparent Kd [2]: 28.1 nM

GUGUUAUGGUCGGCCGCCACUCUGACAUGAGGAUCACCCAUGUUGUACAUGAGGAUCACCCAUGUGAGGACCGGGACACGUGCGA
apparent Kd [1]: 401 nM | apparent Kd [2]: 442 nM

GUUUAAAGGUCGGCCGCCACUGUAGGAUGUGUUCUUUCACAUGAGGAUCACCCAUGUUGUUAUUAUAGGACCGGGAUUUUAGGAC
apparent Kd [1]: 27.1 nM | apparent Kd [2]: 22.4 nM

GUUUUGGGAUCGGCCGCCACUACAUGAGGAUCACCCAUGUGGACAAAUAGGGUUUUUAAGCUCGGUAGGACCGGGAUUCGAACAU
apparent Kd [1]: 18.1 nM | apparent Kd [2]: 67.5 nM

UACAUGAGGAUCACCCAUGUAUUGCCGGUACGAGGACCGGUACGGCCGCCACUCGGAGCAUGAGGAUCACCCAUGUGCUGCUAUG
apparent Kd [3]: 66.2 nM | apparent Kd [4]: 51.8 nM

UAUAUAUAUCACGAACUGUGGUGUAUGUCUCGAGGACCGGUACGGCCGCCACUCGCGCGGCCUCACAUGAGGAUCACCCAUGUCC
apparent Kd [1]: 89.2 nM | apparent Kd [2]: 113 nM

UAUCUACAUGAAUAGGUUAUUCGAUUAUUUCGAGGACCGGUACGGCCGCCACUCGUUAACAUAUACAUGAGGAUCACCCAUGUUA
apparent Kd [3]: 16.9 nM | apparent Kd [4]: 15.9 nM

UCGUUAUGGUCGGCCGCCACUCGCGGAGAGCAUAGCUCAAACAUGAGGAUCACCCAUGUAUCAUGGAGGACCGGGACCAUAACGU
apparent Kd [3]: 31.9 nM | apparent Kd [4]: 14 nM

UCGUUUUAGUCGGCCGCCACUGUAUGCAUGUUUAACAUGAGGAUCACCCAUGUCCCGUACUAUAACAGGACCGGGACGUAAUAGA
apparent Kd [3]: 168 nM | apparent Kd [4]: 100 nM

UGAUACCAGUCGGCCGCCACUACAUGAGGAUCACCCAUGUAUCCUCAACUGCUAGAUACUAGCAGUAGGACCGGGACUGGUAUCU
apparent Kd [1]: 307 nM | apparent Kd [2]: 1150 nM

UGUCAUGGAAACAUGACUGGUUCUACCGGUCGAGGACCGGUACGGCCGCCACUCGAUUGGUGGCACAUGAGGAUCACCCAUGUUA
apparent Kd [3]: 28.2 nM | apparent Kd [4]: 30 nM

UGUGUGUGACCAGGAAAUGGUCACACACAGCGAGGACCGGUACGGCCGCCACUCGGCCGUACAUGAGGAUCACCCAUGUCGGGUA
apparent Kd [3]: 674 nM | apparent Kd [4]: 741 nM

UUAGUAACGACGGCCGCCACUGGAUAUGAACAUGAGGAUCACCCAUGUAGAGAUCCUAGAAUAAACAGGACCGGGUCUGAUAAUA
apparent Kd [1]: 17.2 nM | apparent Kd [2]: 53.4 nM

UUCACAUGAUCUGAAUAUACAGAAAAGAAACGAGGACCGGUACGGCCGCCACUCGUGCCGGAAACAUGAGGAUCACCCAUGUGUU
apparent Kd [1]: 24.2 nM | apparent Kd [2]: 22 nM

UUGUGGCGCUCGGCCGCCACUCCGACAUGAGGAUCACCCAUGUUCUACAUGAGGAUCACCCAUGUGAGGACCGGGAGACACUUCC
apparent Kd [1]: 104 nM | apparent Kd [2]: 103 nM

UUUAUUAUUGACUCGUUAUUGUUUUUGGAUCGAGGACCGGUACGGCCGCCACUCGUGAUAUACAUGAGGAUCACCCAUGUUAGCA
apparent Kd [3]: 14.9 nM | apparent Kd [4]: 12.8 nM
